Reference: ChEMBL document CHEMBL4425191, “Design, synthesis and biological evaluation of photoaffinity probes of antiangiogenic homoisoflavonoids” (2016)

Key:
Format in all cases: functional
[1] = test system: HUVEC; experiment: Antiproliferative activity against human HUVEC cells after 48 hrs by alamar blue based fluorescence assay
Procedure, shortened: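 HUVECs, passages 5–8, cultured in EGM-2 (EBM plus growth-factor bullet kit, 2% FBS). 2,500 cells were seeded 24 h, then incubated 48 h with compound at 0.5 nM–500 µM. alamarBlue was added and fluorescence read 4 h later at 560/590 nm; curves were fitted versus DMSO. GI50 <100 µM was listed only for ≥50% reduction at the top dose.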

[2] = test system: Y79; experiment: Antiproliferative activity against human Y79 cells after 48 hrs by alamar blue based fluorescence assay; details: Y79, 48 h
[3] = Antiproliferative activity against human 92-1 cells after 48 hrs by alamar blue based fluorescence assay
[4] = test system: ARPE-19; experiment: Antiproliferative activity against human ARPE19 cells after 48 hrs by alamar blue based fluorescence assay; details: ARPE-19, 48 h
Procedure, shortened: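 ARPE19 cells grown in Ham's F-10 with 10% FBS and 1% pen-strep; 2,500 cells/well settled 24 h, then 48 h compound treatment over 0.5 nM–500 µM. alamarBlue fluorescence (560/590 nm) was read after 4 h; curves were fitted relative to DMSO. GI50 <100 µM was reported only where the highest concentration cut cell number by ≥50%.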

[5] = Antiproliferative activity against human HREC cells after 48 hrs by alamar blue based fluorescence assay
Procedure, shortened: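 Human retinal microvascular endothelial cells at passages 5–8, 2,500 per well, rested 24 h, then given test compound (0.5 nM–500 µM) for 48 h. Proliferation was read by alamarBlue 4 h after addition (ex 560, em 590 nm) and dose-response fitted against DMSO control. GI50 <100 µM was recorded only if ≥50% reduction occurred at the highest concentration.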

In the case of `COc1ccc(CC2COc3cc(OCCCC(=O)NCCCOc4ccc(C(=O)c5ccc(OCc6cn(CCOCCOCCOCCNC(=O)CCCC[C@@H]7SC[C@@H]8NC(=O)N[C@@H]87)nn6)cc5)cc4)c(OC)c(OC)c3C2=O)cc1OC(=O)[C@H](Cc1ccccc1)NC(=O)OC(C)(C)C` (stereo not given in full), the GI50 [1] is reported as over 100 µM, the GI50 [2] is reported as over 100 µM and the GI50 [3] is reported as over 100 µM. It also gave a GI50 [4] of over 100 µM and a GI50 [5] of 44 µM.
`COc1ccc(CC2COc3cc(OC)c(OC)c(OC)c3C2=O)cc1NC(=O)[C@H](Cc1ccc(OCCCC(=O)O)cc1)NC(=O)OC(C)(C)C` (stereo not given in full) gave a GI50 [1] of 22 µM, a GI50 [2] of over 100 µM and a GI50 [3] of over 100 µM. The GI50 [4] was over 100 µM and the GI50 [5] was 0.0079 µM.
Work on `COc1ccc(CC2COc3cc(OC)c(OC)c(OC)c3C2=O)cc1OC(=O)[C@H](Cc1ccc(OCC(=O)NCCCOc2ccc(C(=O)c3ccc(OCc4cn(CCOCCOCCOCCNC(=O)CCCC[C@@H]5SC[C@@H]6NC(=O)N[C@@H]65)nn4)cc3)cc2)cc1)NC(=O)OC(C)(C)C` (stereo not given in full) yielded a GI50 [1] of 0.44 µM, a GI50 [2] of over 100 µM and a GI50 [3] of over 100 µM. For the same compound, the GI50 [4] was over 100 µM and the GI50 [5] was 0.21 µM.
Work on `COc1ccc(CC2COc3cc(OC)c(OC)c(OC)c3C2=O)cc1NC(=O)[C@H](Cc1ccc(OCCCC(=O)NCCCOc2ccc(C(=O)c3ccc(OCc4cn(CCOCCOCCOCCNC(=O)CCCC[C@@H]5SC[C@@H]6NC(=O)N[C@@H]65)nn4)cc3)cc2)cc1)NC(=O)OC(C)(C)C` (stereo not given in full) yielded a GI50 [1] of over 100 µM, a GI50 [2] of over 100 µM and a GI50 [3] of over 100 µM. The GI50 [4] was over 100 µM and the GI50 [5] was 42 µM.
Work on `COc1ccc(CC2COc3cc(OC)c(OC)c(OC)c3C2=O)cc1OCC(=O)NCCCOc1ccc(C(=O)c2ccc(OCc3cn(CCOCCOCCOCCNC(=O)CCCC[C@@H]4SC[C@@H]5NC(=O)N[C@@H]54)nn3)cc2)cc1` (stereo not given in full) yielded a GI50 [1] of over 100 µM, a GI50 [2] of over 100 µM and a GI50 [3] of over 100 µM. The GI50 [4] was over 100 µM and the GI50 [5] was 0.072 µM.
In the case of `COc1ccc(CC2COc3cc(OC)c(OC)c(OC)c3C2=O)cc1OC(=O)[C@H](Cc1ccc(OCC(=O)O)cc1)NC(=O)OC(C)(C)C` (stereo not given in full), the GI50 [1] is reported as 0.012 µM, the GI50 [2] is reported as over 100 µM and the GI50 [3] is reported as over 100 µM. For the same compound, the GI50 [4] was over 100 µM and the GI50 [5] was 0.047 µM.
